ChEMBL document CHEMBL1629431, “Synthesis and antitumor activity of some 2, 3-disubstituted quinazolin-4(3H)-ones and 4, 6- disubstituted- 1, 2, 3, 4-tetrahydroquinazolin-2H-ones” (2010)

Experiments:
Type in all cases: functional
[1] = tested on: SK-MEL-2; assay: Growth inhibition of human SK-MEL-2 cells at 10 uM after 48 hrs by coulter counter method; conditions: SK-MEL-2, 48 h, read-out: GI
Outline: (§1)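 Single high-dose NCI 60-cell-line panel screen across nine tumor subpanels. Test solutions (0.2 mL) were added in duplicate to wells holding 1.8 mL of culture at 6 × 10⁴ cells/mL. Controls got PBS and DMSO at identical dilutions. Incubation was 48 h at 37 °C in humidified 5% CO₂. Cells were diluted 10-fold in saline, Coulter-counted and dilution-corrected. Results were expressed as percent growth inhibition versus control.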

[2] = tested on: HL-60(TB); assay: Growth inhibition of human HL-60(TB) cells at 10 uM after 48 hrs by coulter counter method; conditions: HL-60, 48 h, read-out: GI
Outline: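 Part of the NCI 60-cell-line single-high-dose panel. Cells were seeded at 6 × 10⁴ cells/mL with test solution in duplicate wells, alongside PBS/DMSO controls at identical dilutions. Plates were held 48 h at 37 °C in a humidified 5% CO₂ incubator. Cells were then diluted 10-fold in saline and counted by Coulter counter, with counts corrected for dilution. Results are percent growth of treated cells, reported as GI %.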

[3] = tested on: MCF7; assay: Growth inhibition of human MCF7 cells at 10 uM after 48 hrs by coulter counter method; conditions: MCF7, 48 h, read-out: GI; outline: as §1
[4] = tested on: SNB-75; assay: Growth inhibition of human SNB75 cells at 10 uM after 48 hrs by coulter counter method; conditions: SNB-75, 48 h, read-out: GI; outline: as §1
[5] = tested on: UACC-62; assay: Growth inhibition of human UACC62 cells at 10 uM after 48 hrs by coulter counter method; conditions: UACC-62, 48 h, read-out: GI; outline: as §1
[6] = tested on: PC-3; assay: Growth inhibition of human PC3 cells at 10 uM after 48 hrs by coulter counter method; conditions: PC-3, 48 h, read-out: GI; outline: as §1
[7] = tested on: SF-268; assay: Growth inhibition of human SF268 cells at 10 uM after 48 hrs by coulter counter method; conditions: SF-268, 48 h, read-out: GI; outline: as §1
[8] = tested on: SK-OV-3; assay: Growth inhibition of human SKOV3 cells at 10 uM after 48 hrs by coulter counter method; conditions: SK-OV-3, 48 h, read-out: GI; outline: as §1
[9] = tested on: U-251; assay: Growth inhibition of human U251 cells at 10 uM after 48 hrs by coulter counter method; conditions: U-251, 48 h, read-out: GI; outline: as §1
[10] = tested on: NCI-H522; assay: Growth inhibition of human NCI-H522 cells at 10 uM after 48 hrs by coulter counter method; conditions: NCI-H522, 48 h, read-out: GI; outline: as §1
[11] = tested on: SF-539; assay: Growth inhibition of human SF539 cells at 10 uM after 48 hrs by coulter counter method; conditions: SF-539, 48 h, read-out: GI; outline: as §1
[12] = tested on: HCT-116; assay: Growth inhibition of human HCT116 cells at 10 uM after 48 hrs by coulter counter method; conditions: HCT-116, 48 h, read-out: GI; outline: as §1
[13] = tested on: MDA-MB-468; assay: Growth inhibition of human MDA-MB-468 cells at 10 uM after 48 hrs by coulter counter method; conditions: MDA-MB-468, 48 h, read-out: GI; outline: as §1
[14] = tested on: UO-31; assay: Growth inhibition of human UO31 cells at 10 uM after 48 hrs by coulter counter method; conditions: UO-31, 48 h, read-out: GI; outline: as §1
[15] = tested on: MDA-MB-231; assay: Growth inhibition of human MDA-MB-231 cells at 10 uM after 48 hrs by coulter counter method; conditions: MDA-MB-231, 48 h, read-out: GI; outline: as §1
[16] = tested on: COLO 205; assay: Growth inhibition of human COLO205 cells at 10 uM after 48 hrs by coulter counter method; conditions: COLO 205, 48 h, read-out: GI; outline: as §1
[17] = tested on: IGROV-1; assay: Growth inhibition of human IGROV1 cells at 10 uM after 48 hrs by coulter counter method; conditions: IGROV-1, 48 h, read-out: GI; outline: as §1
[18] = tested on: CCRF-CEM; assay: Growth inhibition of human CCRF-CEM cells at 10 uM after 48 hrs by coulter counter method; conditions: read-out: GI; outline: as §1
[19] = Growth inhibition of human Hs 578T cells at 10 uM after 48 hrs by coulter counter method; conditions: read-out: GI; outline: as §1
[20] = tested on: NCI-H23; assay: Growth inhibition of human NCI-H23 cells at 10 uM after 48 hrs by coulter counter method; conditions: NCI-H23, 48 h, read-out: GI; outline: as §1
[21] = tested on: T47D; assay: Growth inhibition of human T47D cells at 10 uM after 48 hrs by coulter counter method; conditions: read-out: GI; outline: as §1
[22] = tested on: CAKI-1; assay: Growth inhibition of human Caki1 cells at 10 uM after 48 hrs by coulter counter method; conditions: CAKI-1, 48 h, read-out: GI; outline: as §1
[23] = tested on: MOLT-4; assay: Growth inhibition of human MOLT4 cells at 10 uM after 48 hrs by coulter counter method; conditions: MOLT-4, 48 h, read-out: GI; outline: as §1
[24] = tested on: OVCAR-4; assay: Growth inhibition of human OVCAR4 cells at 10 uM after 48 hrs by coulter counter method; conditions: OVCAR-4, 48 h, read-out: GI; outline: as §1
[25] = tested on: SK-MEL-28; assay: Growth inhibition of human SK-MEL-28 cells at 10 uM after 48 hrs by coulter counter method; conditions: SK-MEL-28, 48 h, read-out: GI; outline: as §1
[26] = tested on: A549; assay: Growth inhibition of human A549 cells at 10 uM after 48 hrs by coulter counter method; conditions: A549, 48 h, read-out: GI; outline: as §1
[27] = tested on: SR; assay: Growth inhibition of human SR cells at 10 uM after 48 hrs by coulter counter method; conditions: read-out: GI; outline: as §1
[28] = tested on: HOP-92; assay: Growth inhibition of human HOP92 cells at 10 uM after 48 hrs by coulter counter method; conditions: HOP-92, 48 h, read-out: GI; outline: as §1
[29] = tested on: SN12C; assay: Growth inhibition of human SN12C cells at 10 uM after 48 hrs by coulter counter method; conditions: read-out: GI; outline: as §1
[30] = tested on: KM12; assay: Growth inhibition of human KM12 cells at 10 uM after 48 hrs by coulter counter method; conditions: KM12, 48 h, read-out: GI; outline: as §1
[31] = tested on: 786-0; assay: Growth inhibition of human 786-0 cells at 10 uM after 48 hrs by coulter counter method; conditions: 786-0, 48 h, read-out: GI; outline: as §1
[32] = tested on: NCI-H226; assay: Growth inhibition of human NCI-H226 cells at 10 uM after 48 hrs by coulter counter method; conditions: NCI-H226, 48 h, read-out: GI; outline: as §1
[33] = tested on: M14; assay: Growth inhibition of human M14 cells at 10 uM after 48 hrs by coulter counter method; conditions: M14, 48 h, read-out: GI; outline: as §1
[34] = tested on: K562; assay: Growth inhibition of human K562 cells at 10 uM after 48 hrs by coulter counter method; conditions: K562, 48 h, read-out: GI; outline: as §1

CCn1c(SCC(=O)c2ccc(OC)cc2)nc2ccccc2c1=O
inhibition of growth at 10 µM [1]: 30%
inhibition of growth at 10 µM [2]: 30%
inhibition of growth at 10 µM [3]: 30%
inhibition of growth at 10 µM [4]: 30%
inhibition of growth at 10 µM [5]: 30%
inhibition of growth at 10 µM [6]: 30%
inhibition of growth at 10 µM [7]: 30%
inhibition of growth at 10 µM [8]: 30%
inhibition of growth at 10 µM [9]: 30%
inhibition of growth at 10 µM [10]: < 30%
inhibition of growth at 10 µM [11]: 30%
inhibition of growth at 10 µM [12]: 30%
inhibition of growth at 10 µM [13]: 30%
inhibition of growth at 10 µM [14]: 31.6%
inhibition of growth at 10 µM [15]: 30%
inhibition of growth at 10 µM [16]: 30%
inhibition of growth at 10 µM [17]: 30%
inhibition of growth at 10 µM [18]: 30%
inhibition of growth at 10 µM [19]: 30%
inhibition of growth at 10 µM [20]: 30%
inhibition of growth at 10 µM [21]: 30%
inhibition of growth at 10 µM [22]: 30%
inhibition of growth at 10 µM [23]: 30%
inhibition of growth at 10 µM [24]: 30%
inhibition of growth at 10 µM [25]: 30%
inhibition of growth at 10 µM [26]: 30%
inhibition of growth at 10 µM [27]: 30%
inhibition of growth at 10 µM [28]: 30%
inhibition of growth at 10 µM [29]: 30%
inhibition of growth at 10 µM [30]: 30%
inhibition of growth at 10 µM [31]: 30%
inhibition of growth at 10 µM [32]: 30%
inhibition of growth at 10 µM [33]: 30%

O=C(CSc1nc2ccccc2c(=O)n1-c1ccc(Cl)cc1)c1ccc(Cl)cc1
inhibition of growth at 10 µM [34]: 30%
inhibition of growth at 10 µM [1]: 30%
inhibition of growth at 10 µM [2]: 30%
inhibition of growth at 10 µM [3]: 30%
inhibition of growth at 10 µM [4]: 30%
inhibition of growth at 10 µM [5]: 30%
inhibition of growth at 10 µM [7]: 30%
inhibition of growth at 10 µM [8]: 30%
inhibition of growth at 10 µM [9]: 30%
inhibition of growth at 10 µM [10]: 52.6%
inhibition of growth at 10 µM [11]: 30%
inhibition of growth at 10 µM [12]: 30%
inhibition of growth at 10 µM [13]: 30%
inhibition of growth at 10 µM [14]: 30%
inhibition of growth at 10 µM [15]: 30%
inhibition of growth at 10 µM [16]: 30%
inhibition of growth at 10 µM [17]: 43.7%
inhibition of growth at 10 µM [18]: 30%
inhibition of growth at 10 µM [19]: 30%
inhibition of growth at 10 µM [20]: 30%
inhibition of growth at 10 µM [21]: 30%
inhibition of growth at 10 µM [22]: 30%
inhibition of growth at 10 µM [23]: 30%
inhibition of growth at 10 µM [24]: 30%
inhibition of growth at 10 µM [25]: 30%
inhibition of growth at 10 µM [26]: 30%
inhibition of growth at 10 µM [27]: 30%
inhibition of growth at 10 µM [28]: 30%
inhibition of growth at 10 µM [29]: 30%
inhibition of growth at 10 µM [30]: 30%
inhibition of growth at 10 µM [31]: 30%
inhibition of growth at 10 µM [32]: 30%
inhibition of growth at 10 µM [33]: 30%

COc1ccc(-n2c(SCC(=O)c3ccc(Cl)cc3)nc3ccccc3c2=O)cc1
inhibition of growth at 10 µM [1]: 30%
inhibition of growth at 10 µM [2]: 33.3%
inhibition of growth at 10 µM [3]: 34.3%
inhibition of growth at 10 µM [4]: 47.4%
inhibition of growth at 10 µM [5]: 76.7%
inhibition of growth at 10 µM [6]: 55.3%
inhibition of growth at 10 µM [7]: 49%
inhibition of growth at 10 µM [8]: 31.9%
inhibition of growth at 10 µM [9]: 31.6%
inhibition of growth at 10 µM [10]: 23%
inhibition of growth at 10 µM [11]: 68.6%
inhibition of growth at 10 µM [12]: 54.6%
inhibition of growth at 10 µM [13]: 41.4%
inhibition of growth at 10 µM [14]: 30%
inhibition of growth at 10 µM [15]: 33.3%
inhibition of growth at 10 µM [16]: 53.1%
inhibition of growth at 10 µM [17]: 45.7%
inhibition of growth at 10 µM [18]: 30%
inhibition of growth at 10 µM [19]: 80.6%
inhibition of growth at 10 µM [20]: 41.1%
inhibition of growth at 10 µM [21]: 30%
inhibition of growth at 10 µM [23]: 30%
inhibition of growth at 10 µM [24]: 32.1%
inhibition of growth at 10 µM [25]: 30%
inhibition of growth at 10 µM [27]: 30%
inhibition of growth at 10 µM [29]: 32.5%
inhibition of growth at 10 µM [30]: 41.8%
inhibition of growth at 10 µM [31]: 31.1%
inhibition of growth at 10 µM [32]: 75.6%
inhibition of growth at 10 µM [33]: 30%
